# Measured values taken from ChEMBL document CHEMBL2151033, “Synthesis, biological evaluation and molecular modeling of 4,6-diarylpyrimidines and diarylbenzenes as novel non-nucleosides HIV-1 reverse transcriptase inhibitors” (Eur J Med Chem, 2012).
# Columns and labels:
# [1] = test system: Human immunodeficiency virus 1; test: Antiviral activity against wild type HIV1 3B infected in human MT4 cells assessed as inhibition of virus-induced cytopathic effect after 5 days by MTT assay; format: functional, organism-based; settings: Human immunodeficiency virus 1, 3B, MT4, 120 h
# Method in brief: (§1)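 Infected and mock-infected MT-4 cells (6×10^5 cells/mL, exponentially growing, spun 5 min at 220 g and resuspended) were treated with serial 5-fold compound dilutions in triplicate. Virus stock at 100-300 CCID50 was added. After 5 days, viability was read spectrophotometrically by MTT at 540 and 690 nm using the median OD of three wells. EC50 is the concentration giving 50% protection from viral cytopathic effect.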
# [2] = test system: Human immunodeficiency virus 1; test: Antiviral activity against HIV1 RES056 harbouring RT K103N/Y181C mutant infected in human MT4 cells assessed as inhibition of virus-induced cytopathic effect after 5 days by MTT assay; format: functional, organism-based; settings: Human immunodeficiency virus 1, RES056, MT4, 120 h
# Method in brief: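 MT-4 cells (exponentially growing, spun 5 min at 220 g, resuspended at 6×10^5 cells/mL) infected with HIV-1 RES056 (K103N + Y181C) at 100-300 CCID50, with serial 5-fold compound dilutions run in triplicate alongside mock-infected wells. Viability was read by MTT at 540 and 690 nm after 5 days, using the median OD of three wells. EC50 is the concentration giving 50% protection from viral cytopathic effect.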
# [3] = test system: Human immunodeficiency virus 2; test: Antiviral activity against HIV2 ROD infected in human MT4 cells assessed as inhibition of virus-induced cytopathic effect after 5 days by MTT assay; format: functional, organism-based; settings: Human immunodeficiency virus 2, ISOLATE ROD, MT4, 120 h; method in brief: as §1
# [4] = Cytotoxicity against human MT4 cells assessed as decrease in cell viability after 5 days by MTT assay; format: cell-based
# Method in brief: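 Uninfected, mock-treated MT-4 cells (6×10^5 cells/mL) were exposed to serial 5-fold compound dilutions in triplicate wells, run alongside the infected series. After 5 days, MTT reduction was read at 540 and 690 nm using the median OD of three wells. CC50 is the concentration that reduces OD540 of the mock-infected control by 50%.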
# [5] = Selectivity index, ratio of CC50 for human MT4 cells to EC50 for wild type HIV1 3B infected in human MT4 cells; format: toxicity, cell-based; settings: read-out: Ratio CC50/EC50
# Method in brief: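 Selectivity index is CC50 in mock-infected MT-4 cells divided by EC50 against HIV-1 IIIB. Both come from the 5-day MTT assay run in parallel on infected and uninfected cells with serial 5-fold dilutions in triplicate.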
# [6] = test system: Human immunodeficiency virus 1; test: Ratio of nevirapine EC50 to compound EC50 for wild type HIV1 3B infected in human MT4 cells; format: functional
# [7] = test system: Human immunodeficiency virus 1; test: Ratio of delavirdine EC50 to compound EC50 for wild type HIV1 3B infected in human MT4 cells; format: functional
Structure (SMILES),EC50 [1] [µM],EC50 [2] [µM],EC50 [3] [µM],CC50 at 120 h [4] [µM],selectivity ratio [5],Ratio EC50 [6],Ratio EC50 [7]
Cc1cc(C)c(Nc2cc(Oc3c(C)cc(C)cc3C)ncn2)c(C)c1,> 38.5,> 38.5,> 38.5,38.2,< 1,,
Cc1cc(C)c(Oc2cc(Nc3ccc(C#N)cc3)ncn2)c(C)c1,0.049,> 42.2,> 42.2,42.2,870,2,11
Cc1cc(C)c(Nc2cc(Oc3c(C)cc(C#N)cc3C)ncn2)c(C)c1,5.25,> 37.5,> 37.5,37.5,7,,
Cc1cc(C)c(Nc2cccc(Nc3ccc(C#N)cc3)c2)c(C)c1,0.398,> 220,> 220,≥ 220,≥ 552,,1.5
Cc1cc(C)c(Oc2cccc(Nc3ccc(C#N)cc3)c2)c(C)c1,0.599,> 52.6,> 52.6,52.6,65,,
Cc1cc(C)c(Nc2cccc(Oc3c(C)cc(C)cc3C)c2)c(C)c1,> 43.6,,> 43.6,43.6,< 1,,
Cc1cc(C#N)cc(C)c1Oc1cc(Nc2ccc(C#N)cc2)ncn1,0.381,> 292,> 292,> 292,≥ 740,,1.5
CC(C)Nc1cccnc1N1CCN(C(=O)c2cc3cc(NS(C)(=O)=O)ccc3[nH]2)CC1 [DELAVIRDINE],0.548,> 4.39,,> 4.39,> 8,,
Cc1cc(C#N)cc(C)c1Oc1nc(Nc2ccc(C#N)cc2)nc(N)c1Br [ETRAVIRINE],,,> 27.8,,12900,,
Cc1ccnc2c1NC(=O)c1cccnc1N2C1CC1 [NEVIRAPINE],0.097,≥ 7.6,,> 15,> 155,,
Cc1cn([C@H]2C[C@H](N=[N+]=[N-])[C@@H](CO)O2)c(=O)[nH]c1=O [ZIDOVUDINE],0.008,0.006,,> 93.6,> 12000,,
